ChEMBL document CHEMBL1154742, “Modular synthesis and in vitro and in vivo antimalarial assessment of C-10 pyrrole mannich base derivatives of artemisinin” (J Med Chem, 2010)
pIC50: −log10 of the molar value.

Columns and labels:
KB = assay: Cytotoxicity against human KB cells after 72 hrs by alamar blue assay; format: cell-based
Summary of the method: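 KB cells seeded at 4 × 10^4 cells/mL in RPMI 1640 with 10% heat-inactivated fetal calf serum and grown 24 h at 37 °C in 5% CO2. Compound dilution series added in triplicate for 72 h, with podophyllotoxin as positive control. AlamarBlue added for 2-4 h; fluorescence read at ex 530/em 585 nm and IC50 obtained by curve fitting.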

Plasmodium falciparum [1] = assay: Antimalarial activity against chloroquine-sensitive Plasmodium falciparum 3D7 assessed as growth inhibition by [3H]hypoxanthine incorporation assay; format: functional, organism-based
Summary of the method: (§1)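 Asynchronous P. falciparum culture (65-75% rings, 0.5% parasitemia) at 2.5% final hematocrit, with triplicate 3-fold drug dilutions (10.0 to 0.0041 μg/mL) in RPMI 1640 with 0.5% Albumax II, glucose, L-glutamine and 5 μM hypoxanthine. DMSO was ≤0.01% final. After 24 h at 37 °C in 5% CO2, [3H]hypoxanthine (0.2 μCi/well) was added for a further 24 h. Plates were frozen and harvested, incorporation counted by scintillation, and IC50 obtained by curve fitting.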

[2] = Therapeutic index, ratio of IC50 for human KB cells to IC50 for Plasmodium falciparum 3D7; format: cell-based; conditions: KB cells (cytotoxicity) versus Plasmodium falciparum 3D7, read-out: TI
Plasmodium falciparum [3] = assay: Antimalarial activity against chloroquine-sensitive Plasmodium falciparum 3D7 assessed as growth inhibition by [3H]hypoxanthine incorporation assay relative to artemisinin; format: functional
Plasmodium falciparum [4] = assay: Antimalarial activity against chloroquine-resistant Plasmodium falciparum K1 (Thailand) assessed as growth inhibition by [3H]hypoxanthine incorporation assay; format: functional, organism-based; summary of the method: as §1
Plasmodium falciparum [5] = assay: Antimalarial activity against chloroquine-resistant Plasmodium falciparum K1 (Thailand) assessed as growth inhibition by [3H]hypoxanthine incorporation assay relative to artemisinin; format: functional
Plasmodium berghei [6] = assay: Antimalarial activity against Plasmodium berghei ANKA infected Swiss CD1 mice (Mus musculus) assessed as reduction of parasitemia at 30 mg/kg, perorally administered after 3 hrs of infection for 3 days measured on day 4 relative to control; format: functional; conditions: route oral
Summary of the method: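 Male Swiss CD-1 mice (20 g) infected iv with 4 × 10^6 P. berghei ANKA-infected red cells on day 0, in groups of five. Compound was given orally in standard suspending vehicle (carboxymethylcellulose, benzyl alcohol, Tween 80, saline), 3 × 30 mg/kg, starting 3 h post-infection, once daily. Parasitemia was counted on Giemsa-stained smears on day 4 and expressed as % inhibition versus the untreated group mean.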

Plasmodium berghei [7] = assay: Antimalarial activity against Plasmodium berghei ANKA infected NMRI mice (Mus musculus) assessed as reduction of parasitemia treated perorally for 3 days measured on day 4; format: functional; conditions: po
Plasmodium berghei [8] = assay: Antimalarial activity against Plasmodium berghei ANKA infected NMRI mice (Mus musculus) assessed as reduction of parasitemia at 10 mg/kg, intraperitoneally 4 consecutive doses for 3 days measured on day 4 by FACS analysis; conditions: ip
Plasmodium berghei [9] = assay: Antimalarial activity against Plasmodium berghei ANKA infected NMRI mice (Mus musculus) assessed as mean survival time at 10 mg/kg, intraperitoneally 4 consecutive doses for 3 days measured on day 4 by FACS analysis; conditions: route intraperitoneal

| Structure (SMILES) | pIC50 (KB) | pIC50 (Plasmodium falciparum [1]) | selectivity ratio [2] | Ratio IC50 (Plasmodium falciparum [3]) | pIC50 (Plasmodium falciparum [4]) | Ratio IC50 (Plasmodium falciparum [5]) | inhibition in vivo at 30 mg/kg (Plasmodium berghei [6]) [%] | ED50 (Plasmodium berghei [7]) [mg/kg] | ED90 (Plasmodium berghei [7]) [mg/kg] | inhibition in vivo at 10 mg/kg (Plasmodium berghei [8]) [%] | MSD (Plasmodium berghei [9]) [days] |
| --- | --- | --- | --- | --- | --- | --- | --- | --- | --- | --- | --- |
| C[C@H]1[C@H](c2ccc(CN3CCCCC3)[nH]2)O[C@@H]2O[C@@]3(C)CC[C@H]4[C@H](C)CC[C@@H]1[C@@]24OO3 | 3.84 | 7.23 | 2410 | 0.22 | – | – | – | – | – | – | – |
| CC(C)N1CCN(Cc2ccc([C@@H]3O[C@@H]4O[C@@]5(C)CC[C@H]6[C@H](C)CC[C@@H]([C@H]3C)[C@@]46OO5)n2C)CC1 | – | 8.29 | – | 2.51 | 8.08 | 0.99 | – | – | – | – | – |
| C[C@H]1[C@H](c2ccc(CN3CCCC3)[nH]2)O[C@@H]2O[C@@]3(C)CC[C@H]4[C@H](C)CC[C@@H]1[C@@]24OO3 | 4.33 | 7.77 | 2780 | 0.76 | – | – | – | – | – | – | – |
| C[C@H]1[C@H](c2ccc(CN3CCCCC3)n2C)O[C@@H]2O[C@@]3(C)CC[C@H]4[C@H](C)CC[C@@H]1[C@@]24OO3 | 4.41 | 8.21 | 6430 | 2.1 | – | – | – | – | – | – | – |
| C[C@H]1[C@H](c2ccc(CN3CCOCC3)[nH]2)O[C@@H]2O[C@@]3(C)CC[C@H]4[C@H](C)CC[C@@H]1[C@@]24OO3 | 4.25 | 8.60 | 22600 | 2.84 | 8.49 | 2.56 | 100 | 2.11 | 4.3 | – | – |
| C[C@H]1[C@H](c2ccc(CN3CCS(=O)(=O)CC3)n2C)O[C@@H]2O[C@@]3(C)CC[C@H]4[C@H](C)CC[C@@H]1[C@@]24OO3 | 4.17 | 8.66 | 31100 | 5.82 | 8.45 | 2.3 | – | – | – | – | – |
| C[C@H]1[C@H](c2ccc(CN3CCN(C)CC3)[nH]2)O[C@@H]2O[C@@]3(C)CC[C@H]4[C@H](C)CC[C@@H]1[C@@]24OO3 | 4.07 | 8.19 | 13100 | 1.97 | 8.30 | 1.64 | 97.7 | – | – | 98 | 7 |
| C[C@H]1[C@H](c2ccc(CN3CCCC3)n2C)O[C@@H]2O[C@@]3(C)CC[C@H]4[C@H](C)CC[C@@H]1[C@@]24OO3 | 4.37 | 8.43 | 11400 | 3.46 | – | – | – | – | – | – | – |
| C[C@H]1[C@H](c2ccc(CN3CCC(N4CCCC4)CC3)n2C)O[C@@H]2O[C@@]3(C)CC[C@H]4[C@H](C)CC[C@@H]1[C@@]24OO3 | – | 8.60 | – | 5.12 | 8.14 | 1.12 | – | – | – | – | – |
| C[C@H]1[C@H](c2ccc[nH]2)O[C@@H]2O[C@@]3(C)CC[C@H]4[C@H](C)CC[C@@H]1[C@@]24OO3 | 4.20 | 8.13 | 8450 | 1.73 | – | – | – | – | – | – | – |
| C[C@H]1[C@H](c2ccc(CN3CCSCC3)n2C)O[C@@H]2O[C@@]3(C)CC[C@H]4[C@H](C)CC[C@@H]1[C@@]24OO3 | 3.86 | 8.14 | 19100 | 1.78 | – | – | – | – | – | – | – |
| C[C@H]1[C@H](c2ccc(CN3CCOCC3)n2C)O[C@@H]2O[C@@]3(C)CC[C@H]4[C@H](C)CC[C@@H]1[C@@]24OO3 | 4.06 | 8.46 | 24600 | 3.66 | 8.72 | 4.32 | 100 | 1.77 | 5.2 | – | – |
| C[C@H]1[C@H](c2ccc(CN(C)C)n2C)O[C@@H]2O[C@@]3(C)CC[C@H]4[C@H](C)CC[C@@H]1[C@@]24OO3 | – | 7.50 | – | 0.4 | – | – | – | – | – | – | – |
| CCN(CC)Cc1ccc([C@@H]2O[C@@H]3O[C@@]4(C)CC[C@H]5[C@H](C)CC[C@@H]([C@H]2C)[C@@]35OO4)[nH]1 | – | 7.12 | – | 0.17 | – | – | – | – | – | – | – |
| C[C@H]1[C@H](c2cccn2C)O[C@@H]2O[C@@]3(C)CC[C@H]4[C@H](C)CC[C@@H]1[C@@]24OO3 | 4.22 | 8.28 | 11600 | 2.46 | – | – | – | 4.5 | 8.5 | – | – |
| CC(C)N1CCN(Cc2ccc([C@@H]3O[C@@H]4O[C@@]5(C)CC[C@H]6[C@H](C)CC[C@@H]([C@H]3C)[C@@]46OO5)[nH]2)CC1 | 4.34 | 8.07 | 5330 | 1.51 | 8.46 | 2.34 | 90.5 | – | – | 90 | 6 |
| C[C@H]1[C@H](c2ccc(CN3CCN(C)CC3)n2C)O[C@@H]2O[C@@]3(C)CC[C@H]4[C@H](C)CC[C@@H]1[C@@]24OO3 | 4.02 | 8.19 | 14800 | 1.97 | 8.42 | 2.16 | 100 | 1.99 | 5.34 | 100 | 9 |
| C[C@H]1[C@H](c2ccc(CN(C)C)[nH]2)O[C@@H]2O[C@@]3(C)CC[C@H]4[C@H](C)CC[C@@H]1[C@@]24OO3 | 4.36 | 7.69 | 2130 | 0.62 | – | – | – | – | – | – | – |
| CO[C@H]1O[C@@H]2O[C@@]3(C)CC[C@H]4[C@H](C)CC[C@@H]([C@H]1C)[C@@]24OO3 [ARTEMETHER] | – | 8.38 | – | – | – | 2.41 | 100 | – | 10.6 | – | – |
| C[C@@H]1CC[C@H]2[C@@H](C)C(=O)O[C@@H]3O[C@@]4(C)CC[C@@H]1[C@]32OO4 [ARTEMISININ] | < 3.45 | 7.89 | > 27700 | – | 8.09 | – | – | – | – | – | – |
| C[C@H]1[C@H](OC(=O)CCC(=O)O)O[C@@H]2O[C@@]3(C)CC[C@H]4[C@H](C)CC[C@@H]1[C@@]24OO3 [ARTESUNATE] | – | – | – | – | – | – | 100 | 3.23 | > 10 | 98 | 8 |
| CCN(CC)CCCC(C)Nc1ccnc2cc(Cl)ccc12 (stereo not drawn) [CHLOROQUINE PHOSPHATE] | 3.95 | – | – | – | – | – | – | – | – | – | – |
